What was measured:
[1] = test system: subjects with rheumatoid arthritis (RA); test: Exposure-safety analysis; type: in vivo, human; conditions: up to week 52; for exposures (AUC0‐24) by presence or absence of the five most frequent TEAEs: nausea, nasopharyngitis, upper respiratory tract infection, headache, hypertension
Outline: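 Individual parent and metabolite exposures came from population PK models and were analysed separately for each analyte. Data were pooled from all five studies across all doses. Data collected after rerandomization and a switch of treatment group were excluded. Exposures were compared between subjects with and without each event (serious TEAEs, serious infections). Cmax was also evaluated.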

JAK1 = conditions: GS‐829845 vs filgotinib; cited from earlier work
[2] = phase 1 studies; cited from earlier work
[3] = cited from earlier work; for effect of moderate hepatic impairment on exposure (AUC and C max): compared with matched healthy controls
[4] = test system: subjects with moderately to severely active rheumatoid arthritis (RA); test: Exposure-efficacy analysis; type: in vivo, human; conditions: week 12; filgotinib 100 mg group
Outline: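 Individual exposures came from population PK models (nonlinear mixed-effects), built separately for parent and active metabolite. Parent and metabolite exposures were combined as AUCeff, weighted by relative JAK1 inhibition potency. Data were pooled from 3 phase 3 and 2 phase 2 studies: dosed subjects with ≥1 PopPK parameter, plus placebo at week 12. Binary response was fit by nonlinear logistic (Emax on logit) regression, with Clopper-Pearson binomial CIs.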

[5] = test system: JAK1‐related interleukin‐6 (IL‐6)‐induced phosphorylated signal transducer and activator of transcription 1 (pSTAT1); conditions: cited from earlier work

Compound	exposures (AUC0‐24) by presence or absence of the five most frequent TEAEs [1]	serious TEAEs and serious infections against exposures [1]	potency relative to the parent (JAK1 preferential inhibitor), fold less potent (JAK1)	half‐life [2]	exposure in elderly subjects (≥75 years) compared with younger subjects [3]	exposure in subjects with severe renal impairment (RI), fold higher [3]	effect of moderate hepatic impairment on exposure (AUC and C max) [3]	ACR20 response rate [4]	maximum inhibition of pSTAT1 ([5]; plateaued at or above 200 mg total daily dose)	intermediate inhibition of pSTAT1 ([5]; total daily dose of 100 mg)
Nc1nc2cccc(-c3ccc(CN4CCS(=O)(=O)CC4)cc3)n2n1 [GS‐829845]	similar	no exposure‐driven patterns were present	approximately 10 fold	approximately 19 hours	1.33 fold	2.74 fold	no clinically relevant effect			
O=C(Nc1nc2cccc(-c3ccc(CN4CCS(=O)(=O)CC4)cc3)n2n1)C1CC1 [filgotinib]	similar	no exposure‐driven patterns were present		~7 h	1.45 fold	1.54 fold	no clinically relevant effect	approximately 70%	~ 78%	~ 47%

From article PMC9305466 (British Journal of Clinical Pharmacology, 2022)
